Measurements from different studies.
Lines come from different studies, so protocols differ.
Cell line: HCT-116
Observed: cell growth or viability

Structure (SMILES)	assay	conditions	IC50 [nM]
Cc1nc(NC(=O)N2CCC[C@H]2C(N)=O)sc1-c1ccnc(C(C)(C)C(F)(F)F)c1	MTT	–	4340
COc1nc(NCc2cn(-c3ccc(NC(=O)c4ccc(Br)cc4)cc3)nn2)nc(OC)n1	MTT	72 h	56.6
Cc1nc(Nc2ccc3c(c2)/C(=C/c2ccccc2)C(=O)N3C)c2ccccc2n1	MTT	–	21400
COc1nc(NCc2cn(-c3ccc(C(N)=O)cc3)nn2)nc(OC)n1	MTT	72 h	79.7
COc1ccc(-c2cc(-c3ccc(OC)cc3)c3c(=O)n(C)c(=O)n(C)c3n2)cc1	MTT	48 h	11600
Cc1nc(N(Cc2ccccc2)c2ccc3c(c2)/C(=C/c2ccccc2)C(=O)N3Cc2ccccc2)c2ccccc2n1 (mixture of isomers)	MTT	–	980
Cc1ccc(-c2cc(-c3ccc(Cl)cc3)c3c(=O)[nH]c(=O)[nH]c3n2)cc1	MTT	48 h	5440
COc1nc(NCc2cn(-c3ccc(NC(=O)c4ccc(C(F)(F)F)cc4)cc3)nn2)nc(OC)n1	MTT	72 h	39.9
Cc1nc2ccc(CN(C)c3ccc(C(=O)N[C@@H](CCC(=O)O)C(=O)O)s3)cc2c(=O)[nH]1	MTT	48 h	1070
C=C(F)C(=O)N1CCN(c2nc(OC[C@@H]3CCCN3C)nc3c2CCN(c2cccc4cccc(Cl)c24)C3)C[C@@H]1CC#N	ATP luminescence	3D culture	> 1000
